Experimental findings from ChEMBL document CHEMBL1158515, “Novel selective thiazoleacetic acids as CRTH2 antagonists developed from in silico derived hits. Part 1” (Bioorg Med Chem Lett, 2010) are described below.

Assay [1] addresses T1, Prostaglandin D2 receptor 2 (Homo sapiens, UniProt Q9Y5Y4).
T1 sequence (Q9Y5Y4 whole entry): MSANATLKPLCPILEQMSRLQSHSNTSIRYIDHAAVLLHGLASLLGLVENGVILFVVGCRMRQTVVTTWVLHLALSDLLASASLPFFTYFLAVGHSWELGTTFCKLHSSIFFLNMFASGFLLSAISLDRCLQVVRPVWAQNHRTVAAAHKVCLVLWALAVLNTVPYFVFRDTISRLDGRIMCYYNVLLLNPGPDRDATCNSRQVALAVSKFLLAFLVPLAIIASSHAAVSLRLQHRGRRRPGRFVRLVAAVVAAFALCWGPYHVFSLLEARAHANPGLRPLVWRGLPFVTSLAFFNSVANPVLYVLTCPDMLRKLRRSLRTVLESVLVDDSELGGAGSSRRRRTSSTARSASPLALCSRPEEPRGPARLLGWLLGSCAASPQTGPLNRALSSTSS
The assay is described as follows: Antagonist activity at human CRTH2 receptor expressed in HEK285-7 cells assessed as inhibition of beta arrestin translocation by bioluminescence resonance energy transfer assay. The format is functional, cell-based. An outline of the steps:
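BRET2 readout in HEK385-7 cells transfected with CRTH2 (GFP2-β-arrestin2 acceptor, receptor-Rluc donor). Cells preincubated with antagonist 5 min with shaking, then PGD₂ added at a level eliciting about 75–80% of maximal agonist response, 5 min more. DeepBlueC coelenterazine injected; emission read 5 s later at 400 and 515 nm; signal = 515/400 ratio. IC50 derived.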

For assay [2], the target named is T2, Prostaglandin D2 receptor 2 (Homo sapiens) (UniProt Q9Y5Y4).
T2 sequence (whole entry): T1 sequence (Q9Y5Y4 whole entry)
The assay is described as follows: Antagonist activity at human CRTH2 receptor expressed in HEK285-7 cells assessed as inhibition of beta arrestin translocation by bioluminescence resonance energy transfer assay relative to control. Format: functional, cell-based. The essentials: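 Same BRET2 β-arrestin2 translocation format in CRTH2-transfected HEK385-7 cells: 5 min antagonist preincubation, then PGD₂ at about 75–80% of maximal agonist efficacy for 5 min, DeepBlueC coelenterazine, 515/400 nm ratio. Value is antagonist efficacy expressed as percent.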

Assay [3] has as its target T1, Prostaglandin D2 receptor 2. The assay is described as follows: Displacement of[3H]PGD2 from human CRTH2 receptor expressed in african green monkey COS7 cells. Format: cell-based, COS-7. An outline of the steps:
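Equilibrium competition binding against [³H]PGD₂ on stably transfected COS7 cells expressing human CRTH2. Nonspecific binding defined with […] unlabelled PGD₂. IC50 reported.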

By IC50 is commonly meant the midpoint of a concentration-inhibition curve. On to `O=C(O)Cc1sc(-c2ccccc2)nc1-c1ccc(F)cc1`, for which the IC50 came out at 3500 nM in assay [1] and 860 nM in assay [3]. In addition, the Efficacy in assay [2] was > 70%.
Take `O=C(O)Cc1sc(Cc2ccccc2-c2ccccc2)nc1-c1ccc(Cl)cc1`: the values for the IC50 in assay [1] and in assay [3] were 510 nM and 41 nM, respectively. Further, the Efficacy in assay [2] was > 70%.
For `COc1ccccc1Nc1nc(-c2ccc(-c3ccccc3)cc2)c(CC(=O)O)s1`, the figures for the IC50 in assay [1] and in assay [3] were 1900 nM and 310 nM, respectively. In addition, in assay [2], the Efficacy was > 70%.
Take `O=C(O)Cc1sc(Nc2ccccc2)nc1-c1ccc(-c2ccccc2)cc1`: the IC50 in assay [1] amounted to 1200 nM; in assay [3] it was 660 nM. Also, the Efficacy in assay [2] is > 70%.
The corresponding values for `O=C(O)Cc1sc(-c2ccc(Oc3ccccc3)cc2)nc1-c1ccccc1` are 660 nM, 160 nM and > 70%.
The corresponding values for `O=C(O)Cc1sc(-c2ccccc2)nc1-c1ccc(-c2ccccc2)cc1` are 630 nM, 38 nM and > 70%.
As to `COc1ccc(-c2nc(Cc3ccc(Cl)cc3)sc2CC(=O)O)cc1`, the half-inhibitory concentration (IC50) amounted to 850 nM in assay [1] and 360 nM in assay [3]. Further, the Efficacy in assay [2] is > 70%.
For `COc1ccccc1-c1ccccc1Cc1nc(-c2ccc(F)cc2)c(CC(=O)O)s1` the same measures were > 100000 nM, 170 nM and > 70%.
Turning to `COc1ccc(-c2nc(-c3ccc(Oc4ccccc4)cc3)sc2CC(=O)O)cc1`, the half-inhibitory concentration (IC50) turned out to be 1600 nM in assay [1] and 470 nM in assay [3]. In addition, the Efficacy in assay [2] is > 70%.
Regarding `O=C(O)Cc1sc(Cc2ccccc2Oc2ccccc2)nc1-c1ccc(Cl)cc1`, the values for the IC50 in assay [1] and in assay [3] were > 100000 nM and 160 nM, respectively. The Efficacy in assay [2] was > 70%.
